In brackets after ≈: the same amount, converted by molar mass. Activity calls are given as the source filed them. The calls are words filed in the database; no cut-off is given here.
Columns and labels:
Saccharomyces cerevisiae = experiment: Antifungal activity against Saccharomyces cerevisiae ATCC 9763 by agar dilution method; format: functional, organism-based
Procedure, shortened: (§1)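 Sabouraud chloramphenicol agar dilution in 96-well plates. Strains were grown on Sabouraud chloramphenicol agar slants for 48 h at 30 °C and suspended in sterile distilled water, adjusted to 10^6 viable cells/mL. DMSO stocks were serially two-fold diluted into the agar to give 0.10–50 µg/mL, with DMSO ≤2% final. 5 µL inoculum per well; incubated 24, 48 or 72 h at 30 °C per control growth; MIC recorded.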

Epidermophyton floccosum [1] = experiment: Antifungal activity against Epidermophyton floccosum C 114 by agar dilution method; format: functional
Procedure, shortened: (§2)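 Dermatophytes were tested by agar dilution on Sabouraud chloramphenicol agar in 96-well plates. DMSO stock solutions were serially two-fold diluted into the medium to give final concentrations of 0.10–50 µg/mL, with DMSO not exceeding 2%. Each well received 5 µL of spore suspension.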

Candida albicans = experiment: Antifungal activity against Candida albicans ATCC 10231 by agar dilution method; format: functional, organism-based; procedure, shortened: as §1
Trichophyton rubrum [2] = experiment: Antifungal activity against Trichophyton rubrum C 113 by agar dilution method; format: functional; procedure, shortened: as §2
[3] = tested on: Trichophyton mentagrophytes; experiment: Antifungal activity against Trichophyton mentagrophytes ATCC by agar dilution method; format: functional; procedure, shortened: as §2
Nannizzia gypsea [4] = experiment: Antifungal activity against Microsporum gypseum C 115 by agar dilution method; format: functional; procedure, shortened: as §2
Aspergillus fumigatus = experiment: Antifungal activity against Aspergillus fumigatus ATCC 26934 by agar dilution method; format: functional, organism-based; procedure, shortened: as §1
Microsporum canis [5] = experiment: Antifungal activity against Microsporum canis C 112 by agar dilution method; format: functional; procedure, shortened: as §2
Trichophyton rubrum [6] = experiment: Antifungal activity against Trichophyton rubrum C 113 up to 50 ug/mL by agar dilution method; format: functional, organism-based; procedure, shortened: as §2
Aspergillus niger = experiment: Antifungal activity against Aspergillus niger ATCC 9029 by agar dilution method; format: functional, organism-based; procedure, shortened: as §1
[7] = tested on: Trichophyton mentagrophytes; experiment: Antifungal activity against Trichophyton mentagrophytes ATCC 9972 up to 50 ug/mL by agar dilution method; format: functional, organism-based; procedure, shortened: as §2
Cryptococcus neoformans = experiment: Antifungal activity against Cryptococcus neoformans ATCC 32264 by agar dilution method; format: functional, organism-based; procedure, shortened: as §1
Aspergillus flavus = experiment: Antifungal activity against Aspergillus flavus ATCC 9170 by agar dilution method; format: functional, organism-based; procedure, shortened: as §1
Nannizzia gypsea [8] = experiment: Antifungal activity against Microsporum gypseum C 115 up to 50 ug/mL by agar dilution method; format: functional, organism-based; procedure, shortened: as §2
Microsporum canis [9] = experiment: Antifungal activity against Microsporum canis C 112 up to 50 ug/mL by agar dilution method; format: functional, organism-based; procedure, shortened: as §2
Epidermophyton floccosum [10] = experiment: Antifungal activity against Epidermophyton floccosum C 114 up to 50 ug/mL by agar dilution method; format: functional, organism-based; procedure, shortened: as §2

COc1ccc(C(=O)C(C)Br)cc1OC (centres undefined)
Activity (Saccharomyces cerevisiae): inactive
MIC (Epidermophyton floccosum [1]): 3 µg/mL (≈ 11 µM)
Activity (Candida albicans): inactive
MIC (Trichophyton rubrum [2]): > 50 µg/mL
MIC [3]: 25 µg/mL (≈ 91.5 µM)
MIC (Nannizzia gypsea [4]): 40 µg/mL (≈ 146 µM)
Activity (Aspergillus fumigatus): inactive
MIC (Microsporum canis [5]): 12.5 µg/mL (≈ 45.8 µM)
Activity (Trichophyton rubrum [6]): inactive
Activity (Aspergillus niger): inactive
Activity [7]: inactive
Activity (Cryptococcus neoformans): inactive
Activity (Aspergillus flavus): inactive

CCC(=O)c1cc2ccccc2c2ccccc12
Activity (Saccharomyces cerevisiae): inactive
MIC (Epidermophyton floccosum [1]): 20 µg/mL (≈ 85.4 µM)
Activity (Candida albicans): inactive
MIC (Trichophyton rubrum [2]): 6.25 µg/mL (≈ 26.7 µM)
MIC [3]: 3 µg/mL (≈ 12.8 µM)
MIC (Nannizzia gypsea [4]): 6.25 µg/mL (≈ 26.7 µM)
Activity (Aspergillus fumigatus): inactive
MIC (Microsporum canis [5]): 3 µg/mL (≈ 12.8 µM)
Activity (Aspergillus niger): inactive
Activity (Cryptococcus neoformans): inactive
Activity (Aspergillus flavus): inactive

COc1cc(C(=O)C(C)Br)cc(OC)c1OC (centres undefined)
Activity (Saccharomyces cerevisiae): inactive
MIC (Epidermophyton floccosum [1]): 8 µg/mL (≈ 26.4 µM)
Activity (Candida albicans): inactive
MIC (Trichophyton rubrum [2]): > 50 µg/mL
MIC [3]: 12.5 µg/mL (≈ 41.2 µM)
MIC (Nannizzia gypsea [4]): 50 µg/mL (≈ 165 µM)
Activity (Aspergillus fumigatus): inactive
MIC (Microsporum canis [5]): 15 µg/mL (≈ 49.5 µM)
Activity (Trichophyton rubrum [6]): inactive
Activity (Aspergillus niger): inactive
Activity [7]: inactive
Activity (Nannizzia gypsea [8]): inactive
Activity (Cryptococcus neoformans): inactive
Activity (Aspergillus flavus): inactive

C/C=C\c1ccc(O)c(OC)c1 [ISOEUGENOL]
Activity (Saccharomyces cerevisiae): inactive
MIC (Epidermophyton floccosum [1]): > 50 µg/mL
Activity (Candida albicans): inactive
MIC (Trichophyton rubrum [2]): > 50 µg/mL
Activity (Microsporum canis [9]): inactive
MIC [3]: > 50 µg/mL
MIC (Nannizzia gypsea [4]): > 50 µg/mL
Activity (Aspergillus fumigatus): inactive
MIC (Microsporum canis [5]): > 50 µg/mL
Activity (Trichophyton rubrum [6]): inactive
Activity (Aspergillus niger): inactive
Activity [7]: inactive
Activity (Nannizzia gypsea [8]): inactive
Activity (Cryptococcus neoformans): inactive
Activity (Epidermophyton floccosum [10]): inactive
Activity (Aspergillus flavus): inactive

CCC(=O)c1ccc(OC)c(OC)c1
Activity (Saccharomyces cerevisiae): inactive
MIC (Epidermophyton floccosum [1]): 50 µg/mL (≈ 257 µM)
Activity (Candida albicans): inactive
MIC (Trichophyton rubrum [2]): > 50 µg/mL
Activity (Microsporum canis [9]): inactive
MIC [3]: > 50 µg/mL
MIC (Nannizzia gypsea [4]): > 50 µg/mL
Activity (Aspergillus fumigatus): inactive
MIC (Microsporum canis [5]): > 50 µg/mL
Activity (Trichophyton rubrum [6]): inactive
Activity (Aspergillus niger): inactive
Activity [7]: inactive
Activity (Nannizzia gypsea [8]): inactive
Activity (Cryptococcus neoformans): inactive
Activity (Epidermophyton floccosum [10]): inactive
Activity (Aspergillus flavus): inactive

CC(C)C(=O)c1ccc2ccccc2c1
Activity (Saccharomyces cerevisiae): inactive
MIC (Epidermophyton floccosum [1]): 40 µg/mL (≈ 202 µM)
Activity (Candida albicans): inactive
MIC (Trichophyton rubrum [2]): > 50 µg/mL
Activity (Microsporum canis [9]): inactive
MIC [3]: 25 µg/mL (≈ 126 µM)
MIC (Nannizzia gypsea [4]): 25 µg/mL (≈ 126 µM)
Activity (Aspergillus fumigatus): inactive
MIC (Microsporum canis [5]): 40 µg/mL (≈ 202 µM)
Activity (Trichophyton rubrum [6]): inactive
Activity (Aspergillus niger): inactive
Activity [7]: inactive
Activity (Nannizzia gypsea [8]): inactive
Activity (Cryptococcus neoformans): inactive
Activity (Epidermophyton floccosum [10]): inactive
Activity (Aspergillus flavus): inactive

CC(Br)C(=O)c1ccc2c(c1)OCO2 (centres undefined)
Activity (Saccharomyces cerevisiae): inactive
MIC (Epidermophyton floccosum [1]): 6.25 µg/mL (≈ 24.3 µM)
Activity (Candida albicans): inactive
MIC (Trichophyton rubrum [2]): 12.5 µg/mL (≈ 48.6 µM)
MIC [3]: 20 µg/mL (≈ 77.8 µM)
MIC (Nannizzia gypsea [4]): 25 µg/mL (≈ 97.2 µM)
Activity (Aspergillus fumigatus): inactive
MIC (Microsporum canis [5]): 3.12 µg/mL (≈ 12.1 µM)
Activity (Aspergillus niger): inactive
Activity [7]: inactive
Activity (Cryptococcus neoformans): inactive
Activity (Aspergillus flavus): inactive

CC(Br)C(=O)C1CCCCC1 (centres undefined)
Activity (Saccharomyces cerevisiae): inactive
MIC (Epidermophyton floccosum [1]): > 50 µg/mL
Activity (Candida albicans): inactive
MIC (Trichophyton rubrum [2]): > 50 µg/mL
MIC [3]: 50 µg/mL (≈ 228 µM)
MIC (Nannizzia gypsea [4]): > 50 µg/mL
Activity (Aspergillus fumigatus): inactive
MIC (Microsporum canis [5]): > 50 µg/mL
Activity (Aspergillus niger): inactive
Activity (Cryptococcus neoformans): inactive
Activity (Aspergillus flavus): inactive

Reference: ChEMBL document CHEMBL1144120, “In vitro evaluation of antifungal properties of phenylpropanoids and related compounds acting against dermatophytes” (1999)
